These results are taken from ChEMBL document CHEMBL2396639, “Peptidomimetic modification improves cell permeation of bivalent farnesyltransferase inhibitors” (Bioorg Med Chem, 2013).

For data set [1], the target named is T1, Protein farnesyltransferase (Homo sapiens, UniProt P49354+P49356). The data set can be described thus: Inhibition of recombinant FTase (unknown origin)-mediated K-Ras4B model peptide KKKKKKSK(Dans)TKCVIM farnesylation by fluorescence plate reader analysis in presence of FPP. The data set is classed as protein-complex assay. The gist of the method: (§1)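 Recombinant mammalian FTase (50 nM) with dansylated K-Ras4B peptide (1 μM) and FPP (5 μM). Compound tested at 0–500 μM in 50 mM Tris HCl pH 7.5 at 30 °C. Reagents spotted separately, and buffer addition starts the reaction. Fluorescence (ex 340/em 520 nm) followed for 5 min on a plate reader, n = 3. IC50 converted to Ki by Cheng-Prusoff with peptide Km 0.033 μM.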

The target in data set [2] is T1, Protein farnesyltransferase. The data set can be described thus: Inhibition of FTase-mediated prenylation in human A549 cells assessed as inhibition of HDJ-2 processing at 10 to 100 uM treated twice on day 1 and day 3 followed by incubation for 4 days by Western blot analysis. The data set is classed as cell-based. The gist of the method: (§2)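 T24 cells (MEM) or A549 cells (RPMI 1640), each with 10% bovine serum. Cells treated twice with compound at 10, 30 and 100 μM, or DMSO control, then harvested on day 4 and lysed in Tris pH 7.6/Triton X-100 buffer. Lysate (5 µg) run on 7.5% SDS-PAGE, transferred to PVDF, probed with anti-HDJ-2. Read as band shift from processed to unprocessed HDJ-2, detected by HRP anti-rabbit IgG with ECL.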
(In general: Immunoblotting shows a protein as a band on a membrane.)

The target is the same in data set [3]. The data set can be described thus: Inhibition of FTase (unknown origin)-mediated K-Ras4B model peptide KKKKKKSK(Dans)TKCVIM farnesylation by microplate reader analysis. Format: protein-complex assay. The gist of the method: as §1
The nature of data set [4]: Drug uptake in human A549 cell nucleus at 25 uM after 3 hrs by confocal microscopy. Format: ADME, cell-based. The following applies: a549, 3 h. The gist of the method: (§3)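 A549 cells grown in RPMI 1640 with 10% heat-inactivated FBS at 37 °C, 5% CO2. Seeded on glass dish at 1×10^5 cells/mL, adhered overnight. Fluorescent BODIPY-labelled compound added from DMSO stock at 25 μM (0.1% DMSO final), 3 h at 37 °C. Cells washed four times with PBS, covered with Opti-MEM, imaged by laser scanning confocal microscopy.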

Data set [5] is described as follows: Drug uptake in human A549 cell cytosol at 25 uM after 3 hrs by confocal microscopy. The data set is classed as ADME, cell-based. The gist of the method:
as §3

The subject of another data set is T-24. Put plainly: Inhibition of GGTase1-mediated prenylation in human T24 cells assessed as inhibition of Rap1A processing at 10 to 100 uM treated twice on day 1 and day 3 followed by incubation for 4 days by Western blot analysis. Format: cell-based. The gist of the method: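 T24 cells grown in MEM with 10% bovine serum. Treated twice with compound at 10, 30 and 100 μM, or DMSO control, then harvested on day 4 and lysed. Lysate (5 µg) run on 12.5% SDS-PAGE, transferred to PVDF, probed with anti-Rap1A. Geranylgeranylation read as shift from processed to unprocessed Rap1A band, detected by HRP anti-rabbit IgG with ECL.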

The target in data set [6] is T1, Protein farnesyltransferase. Put plainly: Inhibition of FTase-mediated prenylation in human T24 cells assessed as inhibition of HDJ-2 processing at 10 to 100 uM treated twice on day 1 and day 3 followed by incubation for 4 days by Western blot analysis. Format: cell-based. The following applies: T-24. The gist of the method:
as §2

For data set [7], the system named is A549. Put plainly: Drug uptake in human A549 cells assessed as accumulation on plasma membrane at 25 uM after 3 hrs by confocal microscopy. Format: ADME, cell-based. The following applies: a549, 3 h. The gist of the method: as §3
For data set [8], the system named is A549. Put plainly: Cellular uptake in human A549 cells at 25 uM after 3 hrs by confocal microscopy. The data set is classed as ADME, cell-based. The following applies: a549, 3 h. The gist of the method:
as §3

Calls of active or inactive are those of the source. No cut-off for these calls is given here. Residues, ends and D or L forms follow the SMILES beside them. *: point of attachment. X1 = NCC(CN)CCOc1cc(C(=O)*)cc(OCCC(CN)CN)c1OCCC(CN)CN; Ahx = NCCCCCC(=O)O

For `CC[C@H](C)[C@H](NC(=O)[C@@H](NC(=O)[C@H](CS)NC(=O)CCCCCNC(=O)c1cc(OCCC(CN)CN)c(OCCC(CN)CN)c(OCCC(CN)CN)c1)C(C)C)C(=O)N[C@@H](CCSC)C(=O)O` ({X1-Ahx}-CVIM-OH), the Ki was found to be 15 nM in data set [1] and 5 nM in [3]. Also, the inhibition result in data set [2] is “inactive”.
For `COC(=O)[C@H](CCSC)NC(=O)c1ccc(NC[C@H](CS)NC(=O)CCNC(=O)[C@H](CCCCNC(=O)CCC2=C3C(C)=CC(C)=[N+]3[B-](F)(F)n3c(C)cc(C)c32)NC(=O)c2cc(OCCC(CN)CN)c(OCCC(CN)CN)c(OCCC(CN)CN)c2)cc1`, the Drug uptake entry in data set [4] was “Not Active”; in data set [5] it was “Active”.
As for `COC(=O)[C@H](CCSC)NC(=O)c1ccc(NC[C@H](CS)NC(=O)CCCCCNC(=O)c2cc(OCCC(CN)CN)c(OCCC(CN)CN)c(OCCC(CN)CN)c2)cc1`, the inhibition result in data set [2] and in data set [6] was “Active” throughout. For the same compound, the inhibition entry in the data set on T-24 is “inactive”.
On to `CSCC[C@H](NC(=O)c1ccc(NC[C@H](CS)NC(=O)CCCCCNC(=O)c2cc(OCCC(CN)CN)c(OCCC(CN)CN)c(OCCC(CN)CN)c2)cc1)C(=O)O`, for which the Ki in [1] was 837 nM.
For `CC[C@H](C)[C@H](NC(=O)[C@@H](NC(=O)[C@H](CS)NC(=O)CCNC(=O)[C@H](CCCCNC(=O)CCC1=C2C(C)=CC(C)=[N+]2[B-](F)(F)n2c(C)cc(C)c21)NC(=O)c1cc(OCCC(CN)CN)c(OCCC(CN)CN)c(OCCC(CN)CN)c1)C(C)C)C(=O)N[C@@H](CCSC)C(=O)O`, in the data set on A549 [7], the Drug uptake entry is given as “Not Active”.
As for `CC[C@H](C)[C@H](NC(=O)[C@@H](NC(=O)[C@@H](N)CS)C(C)C)C(=O)N[C@@H](CCSC)C(=O)O`, the Ki in [3] came out at 1100 nM.
In the case of `CC1=CC(C)=[N+]2C1=C(CCC(=O)NCCCC[C@H](NC(=O)c1cc(OCCC(CN)CN)c(OCCC(CN)CN)c(OCCC(CN)CN)c1)C(=O)O)c1c(C)cc(C)n1[B-]2(F)F`, in the data set on A549 [8], the Drug uptake result is “Active”.
Turning to `CSCC[C@H](NC(=O)c1ccc(NC[C@@H](N)CS)cc1)C(=O)O`, the inhibition constant (Ki) in [1] worked out at 785 nM.

As usually defined, the Ki is a dissociation constant, usually derived from enzyme kinetics or from competition with a known ligand.
